eIF4E 4G PPI – blocks eIF4E binding to eIF4G | inhibition, % at 21.7 µM | TR-FRET eIF4E-eIF4GI(517-606) binding, 2 h | P63073+Q04637 | AID 782 | actives 0.37% (n = 220,000);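 further: 0% = full FRET control wells and 100% = background wells lacking eIF4GI fragment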
RBBP9 inh – blocks human serine hydrolase RBBP9; recombinant RBBP9, FP-Rh probe fluorescence polarization; actives 0.2% (n = 220,000); inhibition, % at 7.94 µM; O75884;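 active means inhibition above the campaign mean of all tested compounds plus 3 SD, cut at about 14% in these data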;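 further: plate controls were DMSO wells with RBBP9 for no effect and wells lacking RBBP9 protein for full effect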
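System: RBBP9 protein / Buffer or medium: Tris/NaCl buffer pH 8.0 with 0.1% Pluronic / Probe or stimulus: Serine-hydrolase probe FP-Rh, 375 nM pre-mixing / Dosing: 7.94 µM single dose, 0.794% DMSO / Times: enzyme-compound preincubation 30 min, then probe labeling 45 min, 25 °C / Technique: fluorescence polarization (mP), excitation 525 nm, emission 598 nm / Replication: singlicate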
14-3-3 Bad PPI – disrupts binding of bovine 14-3-3 zeta to phospho-Bad peptide; TR-FRET 14-3-3zeta/Dy647-pBad peptide displacement, 1 h; inhibition, % at 21.7 µM; actives 0.71% (n = 220,000); AID 781;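 active means inhibition above about 70%, limit read from the data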;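 further: 0% = full 14-3-3 plus peptide FRET controls and 100% = background without 14-3-3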
NCF1 inh – p47phox (human) inhibition | inhibition, % at 24.7 µM | AID 1274 | actives 0.53% (n = 220,000) | P14598 | p47phox/p22phox peptide binding, fluorescence polarization, 2 h;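 further: 0% = p47phox with labelled peptide and 100% = labelled peptide alone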
Wee1 stabilizer – human Wee1 degradation inhibition, primary screen | HeLa Luc-Wee1K328M stability, luciferase luminescence; 100% = proteasome inhibitor MG132 effect | reporter increase, % at 5 µM | actives 1.2% (n = 220,000) | AID 1321;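 active means activation above the mean of all tested compounds plus 3 SD, set per screening run, cut at about 8.8% in these data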;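 further: cells exposed to compound for 20 h before luminescence read; 0% = DMSO alone and 100% = MG132 at 30 µM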
An asterisk follows results filed as active; x = no result shown; + = active, no number; ! = a repeat was not active; [ ] = remark or other dose. A selection: hits, their analogues and other compounds. The true share with any hit is near 2.8%.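 How the source made its calls, unless noted: active means inhibition above about 30% (limit read from the data); inactive means the rest.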

SMILES | eIF4E 4G PPI | RBBP9 inh | 14-3-3 Bad PPI | NCF1 inh | Wee1 stabilizer
COc1cccc(C(=O)C2CCCN(C/C=C/c3ccccc3OC)C2)c1 (stereo unspecified) | 1.5 | -8.0 | -5.7 | -11.7 | -0.9
CCN(c1ccccc1)S(=O)(=O)c1ccc(Cl)c(NC(=O)CN(C)C2CCN(C)CC2)c1 | 0.7 | -7.0 | 90.3* | 6.5 | -1.3
CC(C)CC(=O)Nc1ccc2ccccc2c1 | -3.5 | -4.2 | -10.2 | 91.2*! | 8.7
CSc1ncc(CN2CCN(C3CCCC3)C(CCO)C2)cn1 (stereo unspecified) | 3.5 | 3.3 | -19.4 | 6.1 | 2.3
CCn1cc(CNC(=S)Nc2cccc3ccccc23)cn1 | 2.1 | 11.3 | -3.0 | -7.5 | 9.3*
Cc1ccc(OCC(=O)O/N=C(\N)Cc2ccc([N+](=O)[O-])cc2)cc1C | 40.3* | -4.9 | 5.2 | -2.5 | 4.9
O=S(=O)(c1ccccc1)N1CCN(Cc2cccc(Cl)c2)CC1 | -2.7 | -5.5 | 72.4* | -10.0 | -2.6
Cc1ccc(C)c(NC(=S)NCCN(C2CCCCC2)C2CCCC2)c1 | 96.6* | 5.9 | -13.0 | -10.3 | -2.5
C#CCOCCOCCOCCNc1nc(N2CCN(C(=O)C(Cc3cc4ccccc4[nH]3)n3cc(C(N)Cc4ccc(O)cc4)nn3)CC2)nc(N2CCN(C(=O)C(Cc3cc4ccccc4[nH]3)n3cc(C(N)Cc4ccc(O)cc4)nn3)CC2)n1 (stereo unspecified) | -12.4 | -16.8 | -24.3 | 64.7* | 1.6
Cc1ccc(/C=N/NC(=O)C[n+]2ccccc2)s1 | 1.3 | -6.7 | -3.6 | 3.0 | -1.1
C=C(C)CSc1nnc(CCCCCNC(=O)OC(C)(C)C)o1 | 3.8 | -3.2 | -9.2 | -2.4 | -2.2
CCNC(=O)C1=C(O)c2sccc2N(C)S1(=O)=O | 36.6* | 3.3 | -5.6 | -4.3 | -1.9
CSc1nc2ccc3nc(NC(=O)c4ccc(Cl)s4)sc3c2s1 | 6.4 | -10.4 | -0.7 | -1.4 | -2.9
N#Cc1ccc(N=c2ssnc2Cl)cc1 | 26.0 | -7.2 | 31.1 | 21.2 | 3.6
Cc1cccc(N(C(=O)CNC(=O)c2ccco2)C(C(=O)NCC2CCCO2)c2ccccc2)c1 (stereo unspecified) | 0.1 | -10.3 | 1.0 | 6.9 | -0.7
CC1(C)NC(=O)N(Cc2cc(=O)n3ccsc3n2)C1=O | -0.2 | 6.8 | -4.6 | -5.8 | 1.9
COc1ccc(-c2nn(C)c(=O)[nH]2)cc1 | 1.6 | 2.4 | -5.0 | -5.9 | 10.6*
Cc1ccc(-c2nnc(Nc3ccc4c(c3)OCO4)c3ccccc23)cc1S(N)(=O)=O | -6.2 | -3.1 | -5.2 | -35.5 | -1.2
O=C1OCC=C1NNC(=O)c1cccnc1 | -0.3 | -7.0 | -4.8 | + | 0.9
CCC1Sc2ccccc2N(CC(=O)NC2CCCCC2)C1=O (stereo unspecified) | -1.3 | -5.2 | -3.3 | 1.7 | 9.3*
CCOC(=O)Nc1ccc(NS(=O)(=O)c2ccc(C)cc2)cc1 | 2.6 | -4.2 | -13.4 | -1.7 | -0.8
CC(C)CN(C(=O)COC(=O)CNC(=O)c1ccccc1F)C1CCS(=O)(=O)C1 (stereo unspecified) | 0.1 | -10.3 | -3.5 | -6.4 | -3.0
O=C(Nc1ccc(NC(=O)C23CC4CC(CC(C4)C2)C3)cc1)c1cc(F)c(F)cc1Cl | 1.4 | -8.4 | 1.9 | -10.5 | 0.8
NC(=O)[C@@H]1CCCCNc2c(F)cc([N+](=O)[O-])cc2C(=O)N[C@@H](CC(=O)O)C(=O)NCC(=O)N1 | -4.1 | -2.0 | 0.8 | -8.5 | 16.8*
CCc1ccc(/C=N/NC(=O)c2cc(C3CC3)nc3ccccc23)s1 | 9.6 | -6.5 | -3.3 | -5.0 | 10.5*
SMILES | eIF4E 4G PPI | RBBP9 inh | 14-3-3 Bad PPI | NCF1 inh | Wee1 stabilizer
S=C1N(c2ccccc2)CN(CCN2CCOCC2)CN1c1ccccc1 | 38.9* | -6.4 | -8.0 | 0.5 | 4.0
Cn1c(NC(=O)/C=C/c2ccccc2)cc(=O)n(C)c1=O | -2.6 | -6.7 | 4.1 | -9.2 | 8.9*
CCn1c(SCC(=O)N/N=C/C=C/c2ccco2)nnc1-c1ccc(OC)cc1 | 21.7 | -6.7 | 80.1*[fluorescence artefact?] | -0.2 | 2.7
Cc1cccc(NC(=O)CN2C(=O)N/C(=C/c3cc(C)n(-c4ccncc4)c3C)C2=O)c1 | 5.6 | 5.2 | 23.9 | 45.6* | -0.3
COCCOc1cc(NC(=O)c2ccccc2)c(Cl)cc1Cl | 1.2 | -3.0 | -5.9 | 1.3 | -0.3
COCCn1nnnc1C(c1ccc(Cl)cc1)N1CCSCC1 (stereo unspecified) | 3.9 | -2.4 | 74.5* | -3.0 | 2.3
CCc1ccccc1N(C)S(=O)(=O)c1ccc2[nH]cc(C(=O)O)c(=O)c2c1 | 9.3 | -8.8 | 16.7 | -1.0 | 9.5*
O=C(NCCNC1CCC(c2ccccc2)CC1)c1ccc(F)cc1 (stereo unspecified) | 0.1 | -8.2 | 28.7 | -6.1 | -2.3
Nc1c(Cl)c(Cl)nc(C(=O)N/N=C/c2cccnc2)c1Cl | -1.8 | -3.0 | -11.3 | -12.1 | 0.5
CCOc1ccc(N2C(=O)c3ccc(C(=O)OCC(=O)N(CC)C4CCS(=O)(=O)C4)cc3C2=O)cc1 (stereo unspecified) | 8.7 | -6.6 | 61.3 | 43.9* | -0.2
CC(C)Cc1nnc(NC(=O)c2cc(-c3ccccc3)nc3ccccc23)s1 | 11.0 | -3.6 | -1.5 | -1.3 | 2.2
Cc1cc2nc(C3CCCN(C(=O)NCc4ccccc4)C3)[nH]c2cc1C (stereo unspecified) | 5.8 | -11.2 | 75.5* | -8.8 | -2.2
CC(C)(C)c1ccc(-c2nnc(SCC(=O)c3ccc4c(c3)OCCO4)o2)cc1 | 3.8 | -11.1 | 87.1* | -9.2 | 0.4
Cn1c(=O)c(=O)n(C)c2cc(S(=O)(=O)N3CCCC3C(=O)NCc3ccco3)ccc21 (stereo unspecified) | -3.1 | -0.1 | 2.4 | -4.3 | 9.0*
CCN(CC(=O)Nc1ccccc1OC)C(=O)COc1ccc2ccccc2c1 | -10.8 | -1.1 | -13.2 | -1.7 | 2.6
Cc1ccc(N=Nc2c(=O)[nH]n3c(C)cc(C)nc23)cc1 | -11.0 | 0.8 | 11.6 | -9.5 | 10.8*
COc1ccc(N=Cc2sc3ccccc3c2Cl)cc1 | 2.4 | -6.9 | 0.5 | 2.3 | -2.5
CN(C)c1ccc(/C=C/c2cccc[n+]2[O-])cc1 | 0.6 | 1.1 | 1.5 | -19.9 | 9.9*
COc1cc(/C=N/NC(=O)CSc2ccccn2)ccc1O | -2.0 | -4.6 | -7.2 | -4.3 | -3.1
c1coc(CN2CCN(C(c3cccs3)c3nnnn3C3CCCC3)CC2)c1 (stereo unspecified) | 0.4 | 0.7 | 77.3* | -14.1 | 0.6
CSc1nc2ccc3nc(NC(=O)c4cccs4)sc3c2s1 | -110.4 | -5.7 | 72.5*[fluorescence artefact?] | -19.6 | -1.3
CCN(C(=O)CSc1nc2cc(Cl)ccc2c(=O)n1Cc1ccco1)C1CCS(=O)(=O)C1 (stereo unspecified) | 1.5 | -8.8 | -2.2 | -2.6 | 5.1
Cc1ccc(C(=O)OCCc2c(C)[nH]n(-c3ccccc3)c2=O)cc1 | -1.0 | -4.6 | -7.8 | 101.8* | -2.1
CC(=O)c1c(C)[nH]c(C(=O)N2CCN(c3ncccn3)CC2)c1C | 1.0 | 3.5 | 2.4 | -7.3 | -1.8
O=C1NC(c2cccs2)Nc2sc3c(c21)CCCC3 (stereo unspecified) | 6.1 | 2.4 | -6.4 | -29.1 | 8.9*
Nc1cc(CN2C(=O)c3ccccc3C2=O)cc(Cl)c1O | -3.9 | -5.2 | 0.1 | -13.8 | 1.2
CCOc1ccc(-c2c(C)n([O-])c3c([n+]2=O)CCCCC3)cc1 | 1.3 | -6.2 | -9.5 | -3.6 | 8.9*
O=C(NC(=S)N(Cc1ccccc1)c1ccccn1)C1CC1 | -2.7 | -11.8 | -2.3 | -10.0 | -3.6

From PubChem
